Eleven compounds from ChEMBL document CHEMBL3132745, “Synthesis and Antimicrobial Activities of His(2-aryl)-Arg and Trp-His(2-aryl) Classes of Dipeptidomimetics” (Medchemcomm, 2014) can be followed below.

≈ marks a conversion by molar mass, not a printed value. Calls of active or inactive are those of the source. The rule behind the calls is not given here. Residues, ends and D or L forms follow the SMILES beside them. *: point of attachment. Boc = CC(C)(C)OC(=O)*; NHBn = c1ccc(CN*)cc1

For series [1], the system named is Escherichia coli. Nature of the series: Antibacterial activity against Escherichia coli ATCC 35218 assessed as growth inhibition after 16-20 hrs by CLSI method. The class given is functional, organism-based.
The test system of series [2] is Candida albicans. Nature of the series: Antifungal activity against Candida albicans assessed as growth inhibition. Type of series: functional, organism-based.
Series [3] concerns Cryptococcus neoformans. Nature of the series: Antifungal activity against Cryptococcus neoformans ATCC 90113 assessed as growth inhibition after 70-74 hrs by CLSI method. The class given is functional, organism-based.
The subject of series [4] is Aspergillus fumigatus. Nature of the series: Antifungal activity against Aspergillus fumigatus assessed as growth inhibition. The class given is functional, organism-based.
In series [5] the test system is KB. Nature of the series: Cytotoxicity against human KB cells assessed as cell viability after 48 hrs by neutral red uptake assay. Type of series: cell-based. A digest of the protocol:
(§1)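 Neutral red uptake assay on human cancer lines (SK-MEL, KB, BT-549, SK-OV-3) and noncancerous mammalian cells (VERO, LLC-PK1). Highest tested concentration was 10 µg/mL.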

The test system of series [6] is LLC-PK1. Briefly: Cytotoxicity against pig LLC-PK1 cells assessed as cell viability after 48 hrs by neutral red uptake assay. The class given is cell-based, Sus scrofa. The note with it: llc-pk1, 48 h. A digest of the protocol: as §1
In series [7] the test system is SK-MEL. Briefly: Cytotoxicity against human SK-MEL cells assessed as cell viability after 48 hrs by neutral red uptake assay. The class given is cell-based. The method, boiled down: as §1
The test system of series [8] is Nakaseomyces glabratus. Nature of the series: Antifungal activity against Candida glabrata assessed as growth inhibition. The class given is functional, organism-based.
Series [9] concerns Vero. Nature of the series: Cytotoxicity against african green monkey Vero cells assessed as cell viability after 48 hrs by neutral red uptake assay. Type of series: cell-based. The note with it: chlorocebus sabaeus. A digest of the protocol:
as §1

Series [10] deals with BT-549. Briefly: Cytotoxicity against human BT549 cells assessed as cell viability after 48 hrs by neutral red uptake assay. The class given is cell-based. To be noted: bt-549, 48 h. The method, boiled down:
as §1

The subject of series [11] is Pichia kudriavzevii. Briefly: Antifungal activity against Candida krusei assessed as growth inhibition. The class given is functional, organism-based.
Series [12] concerns SK-OV-3. Briefly: Cytotoxicity against human SKOV3 cells assessed as cell viability after 48 hrs by neutral red uptake assay. Type of series: cell-based. To be noted: sk-ov-3, 48 h. A digest of the protocol:
as §1

[13] abbreviates: Cryptococcus neoformans, ATCC 90113, read-out: IC50.
Setting [14] is: Cryptococcus neoformans, ATCC 90113.

Regarding `COC(=O)[C@H](Cc1c[nH]c(-c2ccccc2)n1)NC(=O)[C@H](Cc1c[nH]c2ccccc12)NC(=O)OC(C)(C)C`, the “growth inhibition (GI)” value in [1], in series [2], in series [4], in series [8] and in series [11] was “inactive” each time. For the same compound, the half-maximal inhibitory concentration (IC50) result in series [3] is listed as “Not Active”. Moreover, in series [3], the MFC entry is “inactive”. Besides, in series [3], the MIC result was “inactive”. Moreover, the Activity in series [5], in series [6], in series [7], in [9], in series [10] and in [12] was > 10 µg/mL throughout.

With `COC(=O)[C@H](Cc1c[nH]c(-c2ccc(OC)cc2)n1)NC(=O)[C@H](Cc1c[nH]c2ccccc12)NC(=O)OC(C)(C)C`, the “growth inhibition (GI)” value in series [1], in series [2], in series [4], in series [8] and in [11] was “inactive” in each case. Moreover, the half-maximal inhibitory concentration (IC50) result in series [3] is “Not Active”. The MFC entry in series [3] is “inactive”. Moreover, in [3], the MIC entry was “inactive”. For the same compound, the Activity in [5], in series [6], in series [7], in [9], in series [10] and in series [12] was > 10 µg/mL throughout.

With `COC(=O)[C@H](CCCNC(=N)N)NC(=O)[C@H](Cc1c[nH]cn1)NC(=O)OC(C)(C)C` (Boc-His-Arg-OMe), the “growth inhibition (GI)” value in series [1], in series [2], in [4], in [8] and in [11] was “inactive” throughout. Besides, the IC50 entry in [3] is listed as “Not Active”. In series [3], the MFC entry is “inactive”. For the same compound, the MIC result in [3] is “inactive”. Besides, the Activity in series [5], in series [6], in [7], in series [9], in series [10] and in series [12] was > 10 µg/mL throughout.

Take `N[C@@H](Cc1c[nH]c2ccccc12)C(=O)N[C@@H](Cc1c[nH]cn1)C(=O)NCc1ccccc1` (H-Trp-His-NHBn): the “growth inhibition (GI)” value in series [1], in [2], in [4], in series [8] and in series [11] was “inactive” throughout. Further, the half-maximal inhibitory concentration (IC50) entry in [3] is reported as “Not Active”. Also, in series [3], the MFC result is “inactive”. In addition, the MIC entry in [3] was “inactive”. In addition, the Activity in series [5], in series [6], in [7], in series [9], in series [10] and in series [12] was > 10 µg/mL throughout.

In the case of `COC(=O)[C@H](CCCNC(=N)N)NC(=O)[C@@H](N)Cc1c[nH]c(-c2ccccc2)n1`, the “growth inhibition (GI)” value in series [1], in series [2], in series [4], in series [8] and in series [11] was “inactive” in each case. For the same compound, in [3], the MFC entry was “inactive”. The MIC entry in [3] is “inactive”. Also, the IC50 in [3] (setting [13]) is 10.6 µg/mL (≈ 26.3 µM). Further, the Activity in series [5], in [6], in [7], in [9], in series [10] and in [12] was > 10 µg/mL in each case.

Turning to `COC(=O)[C@H](CCCNC(=N)N)NC(=O)[C@@H](N)Cc1c[nH]c(-c2ccc(C(C)(C)C)cc2)n1`, the “growth inhibition (GI)” value in series [1], in series [2], in [4], in series [8] and in [11] was “inactive” each time. For the same compound, in series [3] (setting [14]), the MFC was found to be 20 µg/mL (≈ 43.7 µM). In addition, the minimum inhibitory concentration (MIC) in series [3] (setting [14]) amounted to 20 µg/mL (≈ 43.7 µM). In [3] (setting [13]), the IC50 was 10.2 µg/mL (≈ 22.2 µM). For the same compound, the Activity in series [5], in series [6], in series [7], in series [9], in series [10] and in series [12] was > 10 µg/mL each time.

`CC(C)(C)OC(=O)N[C@@H](Cc1c[nH]c2ccccc12)C(=O)N[C@@H](Cc1c[nH]c(-c2ccc(-c3ccccc3)cc2)n1)C(=O)NCc1ccccc1`: the “growth inhibition (GI)” value in series [1], in series [2], in series [4], in series [8] and in series [11] was “inactive” in each case. In addition, the IC50 result in [3] is on record as “Not Active”. Also, in series [3], the MFC entry is “inactive”. Moreover, the MIC result in series [3] is “inactive”. Further, the Activity in [5], in [6], in [7], in [9], in series [10] and in [12] was > 10 µg/mL each time.

In the case of `COC(=O)[C@H](Cc1c[nH]c(-c2cccc3ccccc23)n1)NC(=O)[C@H](Cc1c[nH]c2ccccc12)NC(=O)OC(C)(C)C`, the “growth inhibition (GI)” value in series [1], in series [2], in series [4], in [8] and in series [11] was “inactive” throughout. Also, the IC50 entry in [3] is on record as “Not Active”. Further, the MFC result in [3] was “inactive”. The MIC result in [3] is “inactive”. Further, the Activity in series [5], in series [6], in [7], in series [9], in [10] and in series [12] was > 10 µg/mL each time.

Consider `COC(=O)[C@H](Cc1c[nH]c(-c2ccc(C)cc2)n1)NC(=O)[C@H](Cc1c[nH]c2ccccc12)NC(=O)OC(C)(C)C`, for which the “growth inhibition (GI)” value in [1], in series [2], in series [4], in [8] and in series [11] was “inactive” each time. Also, the IC50 entry in series [3] is on record as “Not Active”. The MFC result in series [3] is “inactive”. Moreover, in [3], the MIC entry was “inactive”. The Activity in series [5], in series [6], in series [7], in [9], in [10] and in series [12] was > 10 µg/mL in each case.

`CC(C)(C)OC(=O)N[C@@H](Cc1c[nH]c2ccccc12)C(=O)N[C@@H](Cc1c[nH]c(-c2ccccc2)n1)C(=O)NCc1ccccc1`: the “growth inhibition (GI)” value in series [1], in [2], in series [4], in series [8] and in series [11] was “inactive” in each case. Further, in series [3], the IC50 entry is recorded as “Not Active”. In series [3], the MFC entry is “inactive”. The MIC result in [3] was “inactive”. Besides, the Activity in [5], in series [6], in series [7], in series [9], in series [10] and in series [12] was > 10 µg/mL each time.

Consider `COC(=O)[C@H](CCCNC(=N)N)NC(=O)[C@H](Cc1c[nH]c(-c2ccccc2)n1)NC(=O)OC(C)(C)C`, for which the “growth inhibition (GI)” value in [1], in series [2], in [4], in series [8] and in series [11] was “inactive” each time. Besides, the MFC result in [3] was “inactive”. In addition, in series [3], the MIC result was “inactive”. The 50% inhibitory concentration (IC50) in series [3] (setting [13]) was determined as 16.6 µg/mL (≈ 33.1 µM). The Activity in series [5], in [6], in series [7], in series [9], in series [10] and in series [12] was > 10 µg/mL each time.
